From ChEMBL document CHEMBL3351594, “Cytotoxic dimeric epipolythiodiketopiperazines from the ascomycetous fungus Preussia typharum” (J Nat Prod, 2014)
Calls of active or inactive are those of the source. The rule behind the calls is not given here.

Key:
MIA PaCa-2 = assay: Cytotoxicity against human MIAPaCa2 cells up to 30 uM after 24 hrs by MTT assay; format: functional, cell-based
[1] = Cytotoxicity against human SKOV3 cells by SRB method; format: functional; conditions: SK-OV-3
Method in brief: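 SRB assay in SK-OV-3 cells; percent cell growth per Boyd et al.; GI50, TGI and LC50 fitted from dose–response curves of percent growth; mean ± SE, n = 3 or 4 independent experiments.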

SK-OV-3 = assay: Resistance ratio of GI50 for human P-gp expressing SKOV3-M6/6 cells to GI50 for human SKOV3 cells; format: functional
Method in brief: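 SRB assay in SK-OV-3 and its P-gp/MDR1 single-cell clone SK-OV-3/MDR-1-6/6; GI50 from percent growth dose–response curves, n = 3 or 4 independent experiments; relative resistance taken as ratio of GI50 in the MDR line to parental.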

[2] = Cytotoxicity against human P-gp expressing SKOV3-M6/6 cells by SRB assay; format: functional
Method in brief: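 SRB assay in SK-OV-3/MDR-1-6/6 cells, a single-cell clone of SKOV-3/MDR1 (P-gp). Percent cell growth follows Boyd et al. GI50 was derived from dose–response curves of percent growth. Results are mean ± SE of n = 3 or 4 independent experiments. Relative resistance is calculated against parental SK-OV-3.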

mTORC1 (Homo sapiens) = mTORC1 (Homo sapiens) (UniProt P42345+Q8N122+Q9BVC4); conditions: HeLa, 100 nM
mTORC1 (Homo sapiens), sequence (Q8N122 whole entry, looked up, other chains not shown): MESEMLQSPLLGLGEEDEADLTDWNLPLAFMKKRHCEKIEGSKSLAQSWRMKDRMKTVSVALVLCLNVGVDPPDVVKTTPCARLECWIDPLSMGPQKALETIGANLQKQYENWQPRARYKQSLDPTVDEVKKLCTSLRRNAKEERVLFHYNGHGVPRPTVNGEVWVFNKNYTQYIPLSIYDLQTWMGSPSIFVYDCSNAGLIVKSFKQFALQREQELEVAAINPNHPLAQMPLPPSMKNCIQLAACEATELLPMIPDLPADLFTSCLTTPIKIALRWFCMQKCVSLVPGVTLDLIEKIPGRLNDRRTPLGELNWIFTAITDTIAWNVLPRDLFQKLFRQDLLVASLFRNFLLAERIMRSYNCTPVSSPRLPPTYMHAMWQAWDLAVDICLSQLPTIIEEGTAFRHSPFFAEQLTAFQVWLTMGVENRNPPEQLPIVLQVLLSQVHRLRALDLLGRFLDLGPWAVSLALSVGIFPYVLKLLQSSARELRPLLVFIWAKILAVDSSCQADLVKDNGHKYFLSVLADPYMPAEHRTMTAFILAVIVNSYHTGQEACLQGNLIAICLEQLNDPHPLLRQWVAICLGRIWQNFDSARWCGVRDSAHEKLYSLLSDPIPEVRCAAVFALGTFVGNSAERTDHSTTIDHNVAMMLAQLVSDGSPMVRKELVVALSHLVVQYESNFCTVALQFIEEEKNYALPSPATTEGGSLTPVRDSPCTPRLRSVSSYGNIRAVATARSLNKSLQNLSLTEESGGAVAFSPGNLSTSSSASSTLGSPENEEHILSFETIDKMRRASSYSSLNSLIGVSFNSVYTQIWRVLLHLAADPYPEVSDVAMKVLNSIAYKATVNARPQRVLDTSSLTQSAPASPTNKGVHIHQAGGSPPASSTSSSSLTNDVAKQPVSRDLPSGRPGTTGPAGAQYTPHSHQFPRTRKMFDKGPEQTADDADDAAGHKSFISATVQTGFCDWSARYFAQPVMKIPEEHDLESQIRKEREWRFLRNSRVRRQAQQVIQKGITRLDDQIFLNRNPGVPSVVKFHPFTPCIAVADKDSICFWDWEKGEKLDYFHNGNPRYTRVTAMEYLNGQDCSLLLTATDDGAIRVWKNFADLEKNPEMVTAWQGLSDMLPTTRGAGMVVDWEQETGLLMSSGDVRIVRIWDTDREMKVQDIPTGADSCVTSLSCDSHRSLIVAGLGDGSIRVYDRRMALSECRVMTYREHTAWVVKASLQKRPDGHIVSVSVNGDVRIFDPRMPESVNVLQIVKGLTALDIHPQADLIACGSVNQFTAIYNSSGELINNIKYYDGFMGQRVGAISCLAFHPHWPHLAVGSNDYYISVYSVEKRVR
mTORC1 (Homo sapiens), sequence (Q9BVC4 whole entry, looked up, other chains not shown): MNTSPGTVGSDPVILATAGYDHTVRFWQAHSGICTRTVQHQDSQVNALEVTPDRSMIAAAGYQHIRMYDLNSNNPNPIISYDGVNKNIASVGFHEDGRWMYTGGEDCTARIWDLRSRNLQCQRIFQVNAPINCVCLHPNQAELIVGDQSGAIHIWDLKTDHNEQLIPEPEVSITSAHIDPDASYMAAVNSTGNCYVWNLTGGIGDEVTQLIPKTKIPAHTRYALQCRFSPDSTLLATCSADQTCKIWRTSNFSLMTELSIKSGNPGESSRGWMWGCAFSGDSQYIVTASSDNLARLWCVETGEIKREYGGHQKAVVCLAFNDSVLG

[3] = Cytotoxicity against human MIAPaCa2 cells after 24 hrs by MTT assay; format: functional, cell-based; conditions: MIA PaCa-2, 24 h

CS[C@@]1(C(C)C)C(=O)N2[C@H]3N(C)c4ccccc4[C@@]3(C34c5ccccc5N[C@H]3N3C(=O)[C@@](CO)(SC)N(C)C(=O)[C@]3(SC)[C@H]4O)[C@H](O)[C@]2(SC)C(=O)N1C (stereo not given in full)
Activity (MIA PaCa-2): inactive

CC(=O)O[C@H]1C(=O)[C@@]2(C)[C@H]([C@H](OC(=O)c3ccccc3)[C@]3(O)C[C@H](OC(=O)[C@H](O)[C@@H](NC(=O)c4ccccc4)c4ccccc4)C(C)=C1C3(C)C)[C@]1(OC(C)=O)CO[C@@H]1C[C@@H]2O [PACLITAXEL]
GI50 [1]: 4.7 nM | Ratio (SK-OV-3): 127 | GI50 [2]: 600 nM

CO[C@H]1C[C@@H]2CC[C@@H](C)[C@@](O)(O2)C(=O)C(=O)N2CCCC[C@H]2C(=O)O[C@H]([C@H](C)C[C@@H]2CC[C@@H](O)[C@H](OC)C2)CC(=O)[C@H](C)/C=C(\C)[C@@H](O)[C@@H](OC)C(=O)[C@H](C)C[C@H](C)/C=C/C=C/C=C/1C
inhibition (mTORC1 (Homo sapiens)): Active

CS[C@@]1(C(C)C)C(=O)N2[C@H]3Nc4ccccc4[C@@]3(C34c5ccccc5N[C@H]3N3C(=O)[C@@](CO)(SC)N(C)C(=O)[C@]3(SC)[C@H]4O)[C@H](O)[C@]2(SC)C(=O)N1C (stereo not given in full)
Activity (MIA PaCa-2): inactive

CC(C)[C@@]12SS[C@]3(C(=O)N1C)[C@@H](O)[C@]1(C45c6ccccc6N[C@H]4N4C(=O)[C@@]6(CO)SSSS[C@@]4(C(=O)N6C)[C@H]5O)c4ccccc4N[C@@H]1N3C2=O (stereo not given in full)
IC50 [3]: 9.1 nM

CS[C@@]1(C(C)C)C(=O)N2[C@H]3Nc4ccccc4[C@@]3(C34c5ccccc5N(C)[C@H]3N3C(=O)[C@@](CO)(SC)N(C)C(=O)[C@]3(SC)[C@H]4O)[C@H](O)[C@]2(SC)C(=O)N1C (stereo not given in full)
Activity (MIA PaCa-2): inactive

CC(C)[C@@]12SS[C@]3(C(=O)N1C)[C@@H](O)[C@]1(C45c6ccccc6N[C@H]4N4C(=O)[C@]6(CO)SSSS[C@]4(C(=O)N6C)[C@H]5O)c4ccccc4N[C@@H]1N3C2=O (stereo not given in full)
IC50 [3]: 43.1 nM

CC(C)[C@@]12SS[C@]3(C(=O)N1C)[C@@H](O)[C@]1(C45c6ccccc6N[C@H]4N4C(=O)[C@]6(CO)SS[C@]4(C(=O)N6C)[C@H]5O)c4ccccc4N[C@@H]1N3C2=O (stereo not given in full)
IC50 [3]: 33.6 nM
